Test results reported in ChEMBL document CHEMBL1145066, “Novel pyrone side tetracyclic psoralen derivatives: synthesis and photobiological evaluation” (J Med Chem, 2003).
Activity calls are given as the source filed them. The calls are words filed in the database; no cut-off is given here.

Experiments:
[1] = species on record: Cavia porcellus; experiment: Skin Phototoxicity was tested on depilated Guinea Pigs (outbred Dunkin - Hartley strain) and erythema intensity was measured; Absent; format: functional, organism-based
[2] = system: HL-60; experiment: Antiproliferative activity against HL-60 (human promyelocytic leukemic cells) after exposure to UV light; format: functional, cell-based
Procedure, shortened: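 HL-60 cells grown in RPMI 1640 with 15% heat-inactivated FCS at 37 °C, 5% CO2. 10^5 cells/well were incubated 24 h, then test agent was added at various concentrations in complete medium. After 1 h in the dark, cells received a UVA dose of 0.793 J cm^-2 (lamps emitting >90% at 365 nm) and were incubated 24 h more. Viability was read by trypan blue; IC50 is the 50% reduction in cell number versus control cultures.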

[3] = system: HL-60; experiment: Antiproliferative activity against HL-60 (human promyelocytic leukemic cells) in dark condition; format: functional, cell-based
[4] = system: HeLa; experiment: Antiproliferative activity against HeLa (human cervix adenocarcinoma cells) after exposure to UV light; format: functional, cell-based
Procedure, shortened: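 HeLa cells grown in F-12 with 10% heat-inactivated FCS at 37 °C, 5% CO2. 10^5 cells/well were incubated 24 h, switched to phenol-red-free DMEM, and given various agent concentrations. After 1 h they were irradiated with UVA at 0.793 J cm^-2 (365 nm lamps). Drug medium was then removed, and cells were kept 24 h in complete F-12. Trypan blue counts gave IC50 versus control.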

[5] = system: HeLa; experiment: Antiproliferative activity against HeLa (human cervix adenocarcinoma cells) in dark condition; format: functional, cell-based
Procedure, shortened: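 Dark control on HeLa (F-12, 10% FCS, 37 °C, 5% CO2). 10^5 cells/well were seeded and, after 24 h, given phenol-red-free DMEM with various agent concentrations. No irradiation was applied, and compound was not washed out; cells were kept 24 h in complete F-12 with compound. Viability was by trypan blue; IC50 is the 50% drop in cell number relative to control cultures.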

SMILES | Erythema intensity [1] | IC50 [2] | IC50 [3] | IC50 [4] | IC50 [5]
Cc1coc2c(O)c3oc(=O)c4ccccc4c3cc12 | inactive | > 20 µM | > 20 µM | > 20 µM | > 20 µM
Cc1coc2c(OCCCN(C)C)c3oc(=O)c4c(c3cc12)CCCC4 | inactive | 0.95 µM | 16 µM | 0.68 µM | > 20 µM
COc1c2occ(C)c2cc2c1oc(=O)c1ccccc12 | inactive | 11.8 µM | > 20 µM | > 20 µM | > 20 µM
Cc1coc2c(OCCCN(C)C)c3oc(=O)c4ccccc4c3cc12 | inactive | 0.67 µM | 9.9 µM | 0.64 µM | > 20 µM
COc1c2occ(C)c2cc2c3c(c(=O)oc12)CCCC3 | inactive | 13 µM | > 20 µM | 15.7 µM | > 20 µM
COc1c2occc2cc2ccc(=O)oc12 [METHOXSALEN] | – | – | > 20 µM | – | > 20 µM
Cc1coc2c(O)c3oc(=O)c4c(c3cc12)CCCC4 | inactive | 17 µM | > 20 µM | 17.4 µM | > 20 µM
